From ChEMBL document CHEMBL4261491, “Synthesis and synergistic antifungal effects of monoketone derivatives of curcumin against fluconazole-resistant Candida spp” (Medchemcomm, 2017) come the findings set out here.

In brackets after ≈: the same amount, converted by molar mass. Activity calls are given as the source filed them. No cut-off for these calls is given here.

The subject of series [1] is Pichia kudriavzevii. In words: Antifungal activity against fluconazole-resistant Candida krusei clinical isolate 2159 by broth microdilution method. Format: functional. In a few lines:
(§1)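 Broth microdilution per CLSI/NCCLS M27-A2 against FLC-resistant clinical isolates. MIC80 read for each compound alone and with fluconazole at 8.0 μg ml–1. C. albicans ATCC 90028 served as quality control. Curcumin was the positive control.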

For series [2], the system named is Candida tropicalis. In words: Antifungal activity against fluconazole-resistant Candida tropicalis clinical isolate 087 by broth microdilution method. In kind it is functional. The procedure, abridged:
as §1
In general terms: Dilution methods test growth across graded concentrations, often in twofold steps.

Series [3] has as its system Candida tropicalis. Kind of series: Antifungal activity against fluconazole-resistant Candida tropicalis clinical isolate 087 in presence of 8 ug/ml fluconazole by broth microdilution method. In kind it is functional. The settings on record: for MIC80: Candida tropicalis, isolate 087. The procedure, abridged:
as §1

Series [4] concerns Candida albicans. In words: Antifungal activity against fluconazole-resistant Candida albicans clinical isolate 103 by broth microdilution method. Format: functional. In a few lines:
as §1

The subject of series [5] is Candida albicans. In words: Antifungal activity against fluconazole-resistant Candida albicans clinical isolate 103 in presence of 8 ug/ml fluconazole by broth microdilution method. Format: functional. To be noted: for MIC80: Candida albicans, isolate 103. The procedure, abridged: as §1
A short description of series [6]: Cytotoxicity against HUVEC assessed as cell viability at 32 ug/ml after 24 hrs by MTT assay relative to control. To be noted: human, HUVEC cells; read-out: Activity. In kind it is cell-based. The procedure, abridged: (§2)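 HUVECs grown in DMEM with 10% FCS and 100 μg ml–1 streptomycin, 5% CO2, 37 °C. Cells exposed to compounds at 16 and 32 μg ml–1 for 24 h, then incubated with MTT solution (5 mg ml–1) for 3 h. Optical density read at 570 nm. Viability expressed as percentage relative to drug-free control.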
A general note: Tetrazolium assays rely on reduction of a dye to a coloured formazan, in cell work by metabolically active cells.

For series [7], the system named is Pichia kudriavzevii. In words: Antifungal activity against fluconazole-resistant Candida krusei clinical isolate 2159 in presence of 8 ug/ml fluconazole by broth microdilution method. In kind it is functional. The settings on record: for MIC80: Pichia kudriavzevii, isolate 2159. The procedure, abridged:
as §1

Series [8] is described as follows: Cytotoxicity against HUVEC assessed as cell viability at 16 ug/ml after 24 hrs by MTT assay relative to control. In kind it is cell-based. To be noted: human, HUVEC cells; read-out: Activity. The procedure, abridged:
as §2

Series [9] relates to Candida tropicalis. In words: Antifungal activity against fluconazole-resistant Candida tropicalis clinical isolate 087 assessed as fungal growth inhibition at 0.5 ug/ml after 48 hrs. Format: functional, organism-based. The procedure, abridged:
(§3)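 C. tropicalis 087 was grown in RPMI 1640 at 30 °C for 48 h with fluconazole (0.25, 0.5, 1 μg ml–1) or compound (64, 128 μg ml–1), alone or combined. OD630 was read every 8 h to build growth curves. Three independent experiments, means ± SD.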

Series [10] has as its system Candida tropicalis. Kind of series: Antifungal activity against fluconazole-resistant Candida tropicalis clinical isolate 087 at 1 ug/ml after 16 hrs by turbidity method. In kind it is functional, organism-based. In a few lines: (§4)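 C. tropicalis 087 at 10^4 CFU ml–1 in RPMI 1640 in glass tubes. Compound (0–128 μg ml–1) and fluconazole (0–2 μg ml–1) were added alone or in combination. Tubes were shaken at 200 rpm at 30 °C for 16 h, and turbidity was inspected visually and photographed.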

Series [11] has as its system Candida tropicalis. Kind of series: Antifungal activity against fluconazole-resistant Candida tropicalis clinical isolate 087 assessed as fungus with permeabilized membrane at 2 ug/ml after 12 hrs by propidium iodide staining-based flow cytometry (reference value: 7.22%). Format: functional. In general terms: In flow cytometry, cells or beads pass a laser one at a time.

Series [12] concerns Candida tropicalis. In words: Synergistic antifungal activity against fluconazole-resistant Candida tropicalis clinical isolate 087 assessed as fungus with permeabilized membrane at 32 ug/ml after 12 hrs in presence of 2 ug/ml fluconazole by propidium iodide staining-based flow cytometry (reference value: 7.22%). Format: functional.
The test system of series [13] is Candida tropicalis. In words: Antifungal activity against fluconazole-resistant Candida tropicalis clinical isolate 087 assessed as apoptosis at 128 ug/ml after 48 hrs. Format: functional, organism-based.
Series [14] relates to Candida tropicalis. Kind of series: Synergistic antifungal activity against fluconazole-resistant Candida tropicalis clinical isolate 087 at 4 ug/ml after 16 hrs in presence of fluconazole by turbidity method. Format: functional, organism-based. In a few lines:
as §4

Series [15] concerns Candida tropicalis. Kind of series: Antifungal activity against fluconazole-resistant Candida tropicalis clinical isolate 087 assessed as fungal growth inhibition at 64 ug/ml after 48 hrs. Format: functional, organism-based. The procedure, abridged:
as §3

In series [16] the test system is Candida tropicalis. In words: Antifungal activity against fluconazole-resistant Candida tropicalis clinical isolate 087 at 64 ug/ml after 16 hrs by turbidity method. In kind it is functional, organism-based. The procedure, abridged: as §4
Series [17] concerns Candida tropicalis. In words: Synergistic fungicidal activity against fluconazole-resistant Candida tropicalis clinical isolate 087 at 64 to 128 ug/ml after 48 hrs in presence of 1 ug/ml fluconazole. In kind it is functional, organism-based. The procedure, abridged: as §3
Series [18] has as its system Candida tropicalis. In words: Fungicidal activity against fluconazole-resistant Candida tropicalis clinical isolate 087 at 128 ug/ml after 48 hrs. In kind it is functional, organism-based. In a few lines:
as §3

Series [19] has as its system Candida tropicalis. In words: Antifungal activity against fluconazole-resistant Candida tropicalis clinical isolate 087 assessed as fungus with permeabilized membrane at 32 ug/ml after 12 hrs by propidium iodide staining-based flow cytometry (reference value: 7.22%). In kind it is functional.

By MIC80 is commonly meant the lowest concentration that inhibits either 80% of growth or 80% of the strains tested, depending on the study. On to `COc1ccc(/C=C/C(=O)/C=C/c2ccc(OC)c(OC)c2)cc1OC`, for which the MIC80 in the series with Pichia kudriavzevii [1] was more than 64 µg/mL; in the series with Candida tropicalis [2], more than 64 µg/mL; in the series with Candida tropicalis [3], 4 µg/mL; against Candida albicans [4], more than 64 µg/mL; in the series on Candida albicans [5], more than 64 µg/mL; in the series with Pichia kudriavzevii [7] it was more than 64 µg/mL. The results for the “fractional inhibitory concentration index (FICI)” value with Candida tropicalis [3], in the series on Candida albicans [5] and in the series on Pichia kudriavzevii [7] were 0.125, more than 1.06 and more than 1.06, respectively. In addition, in series [6], the viability at 24 h, 32 ug/ml is 55%. The viability at 24 h, 16 ug/ml in series [8] came to 67%.
On to `O=C(/C=C/c1cccs1)/C=C/c1cccs1`, for which the MIC80 against Pichia kudriavzevii [1] is more than 64 µg/mL; with Candida tropicalis [2], more than 64 µg/mL; with Candida tropicalis [3], more than 64 µg/mL; in the series with Candida albicans [4], more than 64 µg/mL; in the series on Candida albicans [5], 8 µg/mL; in the series with Pichia kudriavzevii [7], more than 64 µg/mL. Further, the “fractional inhibitory concentration index (FICI)” value in the series with Candida tropicalis [3] is more than 1.06; in the series on Candida albicans [5], 0.188; in the series with Pichia kudriavzevii [7] it was more than 1.06. In addition, the viability at 24 h, 32 ug/ml in series [6] stood at 49%. In series [8], the viability at 24 h, 16 ug/ml amounted to 84%.
`O=C(/C=C/c1ccc2c(c1)OCO2)/C=C/c1ccc2c(c1)OCO2`: the MIC80 in the series with Pichia kudriavzevii [1] is more than 64 µg/mL; in the series on Candida tropicalis [2] it was more than 64 µg/mL; with Candida tropicalis [3], 16 µg/mL; against Candida albicans [4], more than 64 µg/mL; in the series on Candida albicans [5], 32 µg/mL; in the series on Pichia kudriavzevii [7] it was 2 µg/mL. Further, the “fractional inhibitory concentration index (FICI)” value is 0.313 with Candida tropicalis [3], 0.563 with Candida albicans [5] and 0.094 in the series on Pichia kudriavzevii [7]. Moreover, in [6], the viability at 24 h, 32 ug/ml came out at 71%. In series [8], the viability at 24 h, 16 ug/ml worked out at 88%.
As for `O=C(/C=C/c1ccc(O)cc1)/C=C/c1ccc(O)cc1`, the MIC80 with Pichia kudriavzevii [1] was more than 64 µg/mL; with Candida tropicalis [2], more than 64 µg/mL; in the series with Candida tropicalis [3], 8 µg/mL; with Candida albicans [4] it was more than 64 µg/mL; with Candida albicans [5], more than 64 µg/mL; with Pichia kudriavzevii [7], more than 64 µg/mL. Further, the results for the “fractional inhibitory concentration index (FICI)” value with Candida tropicalis [3], with Candida albicans [5] and in the series on Pichia kudriavzevii [7] were 0.188, more than 1.06 and more than 1.06, respectively. In series [6], the viability at 24 h, 32 ug/ml is 75%. In addition, the viability at 24 h, 16 ug/ml in series [8] came out at 87%.
As for `OC(Cn1cncn1)(Cn1cncn1)c1ccc(F)cc1F` [FLUCONAZOLE], the MIC80 with Pichia kudriavzevii [1], in the series with Candida tropicalis [2] and with Candida albicans [4] was 128 µg/mL (≈ 418 µM) throughout. Besides, the “growth inhibition (GI)” value in the series on Candida tropicalis [9] was “Active”. The result with Candida tropicalis [10] was inactive. The Activity in the series with Candida tropicalis [11] is on record as 37.27%.
Consider `O=C1/C(=C/c2ccc(CO)o2)CC/C1=C\c1ccc(CO)o1`, for which the MIC80 in the series on Pichia kudriavzevii [1] is more than 64 µg/mL; against Candida tropicalis [2], more than 64 µg/mL; in the series on Candida tropicalis [3], 4 µg/mL; with Candida albicans [4], more than 64 µg/mL; with Candida albicans [5] it was more than 64 µg/mL; with Pichia kudriavzevii [7] it was more than 64 µg/mL. Further, the results for the “fractional inhibitory concentration index (FICI)” value in the series with Candida tropicalis [3], in the series on Candida albicans [5] and with Pichia kudriavzevii [7] were 0.125, more than 1.06 and more than 1.06, respectively. In [6], the viability at 24 h, 32 ug/ml was determined as 57%. In addition, the viability at 24 h, 16 ug/ml in series [8] was found to be 68%.
On to `O=C(/C=C/c1ccc(O)c(O)c1)/C=C/c1ccc(O)c(O)c1`, for which the MIC80 in the series on Pichia kudriavzevii [1] came to 64 µg/mL (≈ 215 µM); in the series with Candida tropicalis [2], 64 µg/mL (≈ 215 µM); in the series on Candida tropicalis [3], 4 µg/mL; in the series on Candida albicans [4], 64 µg/mL (≈ 215 µM); in the series on Candida albicans [5] it was 4 µg/mL; with Pichia kudriavzevii [7], 8 µg/mL. The results for the Activity with Candida tropicalis [12] and in the series on Candida tropicalis [19] were 72.79% and 20.92%, respectively. Further, the outcome in the series on Candida tropicalis [13], with Candida tropicalis [14], in the series on Candida tropicalis [16], in the series on Candida tropicalis [17] and in the series with Candida tropicalis [18] was Active. Besides, the entries for the “fractional inhibitory concentration index (FICI)” value with Candida tropicalis [3], in the series with Candida albicans [5] and in the series with Pichia kudriavzevii [7] were 0.125, 0.125 and 0.188, respectively. Also, the “growth inhibition (GI)” value in the series with Candida tropicalis [15] was “Active”. For the same compound, the viability at 24 h, 32 ug/ml in series [6] was 75%. Also, the viability at 24 h, 16 ug/ml in series [8] was determined as 91%.
